This passage reports Ki and EC50 results from ChEMBL document CHEMBL3352136, “Vinylated linear P2 pyrimidinyloxyphenylglycine based inhibitors of the HCV NS3/4A protease and corresponding macrocycles” (Bioorg Med Chem, 2014).

For one test, the target named is Hepatitis C virus serine protease, NS3/NS4A (Hepatitis C virus, UniProt A3EZI9+D2K2A8). Nature of the test: Inhibition of HCV genotype 1a NS3/4A protease using Ac-DED(Edans)EEAbu-psi[COO]ASK(Dabcyl)-NH2 as substrate by FRET assay. Further details: species or system Hepatitis C virus subtype 1a. In a few lines: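 Full-length NS3/4A (protease–helicase/NTPase, genotype 1a) measured by FRET. Buffer: 50 mM HEPES pH 7.5, 10 mM DTT, 40% glycerol, 0.1% n-octyl-β-D-glucoside, 3.3% DMSO. Ki values derived.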
Hepatitis C virus serine protease, NS3/NS4A, sequence (D2K2A8 whole entry): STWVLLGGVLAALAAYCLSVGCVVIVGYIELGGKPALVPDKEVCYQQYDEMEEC
Hepatitis C virus serine protease, NS3/NS4A, sequence (A3EZI9 whole entry): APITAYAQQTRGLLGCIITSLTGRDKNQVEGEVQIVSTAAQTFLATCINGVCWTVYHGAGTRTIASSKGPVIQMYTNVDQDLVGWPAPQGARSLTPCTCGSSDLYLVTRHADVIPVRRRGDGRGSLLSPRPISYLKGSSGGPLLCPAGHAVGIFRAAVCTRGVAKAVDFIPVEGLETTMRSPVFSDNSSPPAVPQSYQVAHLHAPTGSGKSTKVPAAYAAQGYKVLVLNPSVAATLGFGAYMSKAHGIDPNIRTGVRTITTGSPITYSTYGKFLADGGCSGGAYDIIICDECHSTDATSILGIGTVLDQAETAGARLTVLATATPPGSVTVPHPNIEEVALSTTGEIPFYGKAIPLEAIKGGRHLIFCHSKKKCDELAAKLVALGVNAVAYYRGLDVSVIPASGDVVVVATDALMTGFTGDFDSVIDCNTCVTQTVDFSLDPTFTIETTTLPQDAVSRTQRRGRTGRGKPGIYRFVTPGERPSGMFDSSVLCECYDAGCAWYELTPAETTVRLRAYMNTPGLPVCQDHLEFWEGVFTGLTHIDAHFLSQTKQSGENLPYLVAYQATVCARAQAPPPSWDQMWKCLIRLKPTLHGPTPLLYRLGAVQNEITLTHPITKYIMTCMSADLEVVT
On to `CCC[C@@H]1NC(=O)[C@@H](NC(=O)[C@@H](NC(=O)OC(C)(C)C)C(C)(C)C)c2ccc(cc2)Oc2cc(nc(-c3ccccc3)n2)/C=C/CCCS(=O)(=O)NC1=O`, for which the Ki was 2400 nM.

For the compound `COc1cc(Oc2ccc3cc2/C=C/CCS(=O)(=O)NC(=O)c2ccccc2NC(=O)[C@H]3NC(=O)OC(C)(C)C)nc(-c2ccccc2)n1`, the Ki is 1300 nM. `COc1cc(Oc2ccc(C3NC(=O)[C@H](NC(=O)OC(C)(C)C)CCCCCCCCCCS(=O)(=O)NC(=O)c4ccccc4NC3=O)cc2)nc(-c2ccccc2)n1` (single isomer, unassigned; diastereomer 2) had a Ki of 110 nM. On the same count and under the same terms, under `COc1cc(Oc2ccc3cc2/C=C/CCS(=O)(=O)NC(=O)c2ccccc2NC(=O)[C@H]3NC(=O)[C@@H](NC(=O)OC(C)(C)C)C(C)(C)C)nc(-c2ccccc2)n1` stands 630 nM; under `C=CCCCS(=O)(=O)NC(=O)[C@H](CCC)NC(=O)[C@H]1NC(=O)[C@H](C(C)(C)C)NC(=O)OCC/C=C/c2cc(nc(-c3ccccc3)n2)Oc2ccc1cc2`, 1570 nM.

`C=CCCCS(=O)(=O)NC(=O)c1ccccc1NC(=O)[C@@H](NC(=O)OC(C)(C)C)c1ccc(Oc2cc(C=C)nc(-c3ccccc3)n2)cc1` displayed a Ki of 220 nM. Take `C=CCCS(=O)(=O)NC(=O)c1ccccc1NC(=O)[C@@H](NC(=O)OC(C)(C)C)c1ccc(Oc2cc(OC)nc(-c3ccccc3)n2)c(C=C)c1`: the Ki is 370 nM. Compound `COc1ccc2c(Oc3ccc([C@H](NC(=O)[C@@H](NC(=O)OC(C)(C)C)C(C)(C)C)C(=O)Nc4ccccc4C(=O)NS(=O)(=O)c4ccccc4)cc3)cc(-c3ccccc3)nc2c1` returned a Ki of 310 nM. In turn, `C=CCCCS(=O)(=O)NC(=O)[C@H](CCC)NC(=O)[C@@H](NC(=O)[C@@H](NC(=O)OC(C)(C)C)C(C)(C)C)c1ccc(Oc2cc(-c3ccccc3)nc3cc(OC)ccc23)c(C=C)c1` yielded a Ki of 63 nM. The compound `C=CCCCS(=O)(=O)NC(=O)[C@H](CCC)NC(=O)[C@@H]1C[C@@H](Oc2cc(-c3ccccc3)nc3cc(OC)ccc23)CN1C(=O)[C@@H](NC(=O)OC(C)(C)C)C(C)(C)C` showed a Ki of 300 nM.

In the case of `COc1cc(Oc2ccc(C3NC(=O)[C@H](NC(=O)OC(C)(C)C)CCCCC/C=C/CCS(=O)(=O)NC(=O)c4ccccc4NC3=O)cc2)nc(-c2ccccc2)n1` (stereo partly specified), the affinity, expressed as Ki, was 220 nM. `COc1ccc2c(O[C@@H]3C[C@@H](C(=O)Nc4ccccc4C(=O)NS(=O)(=O)c4ccccc4)N(C(=O)[C@@H](NC(=O)OC(C)(C)C)C(C)(C)C)C3)cc(-c3ccccc3)nc2c1` gave a Ki of 830 nM. For the compound `COc1ccc2c(O[C@@H]3C[C@H]4C(=O)N[C@]5(C(=O)O)C[C@H]5/C=C\CCCCC[C@H](NC(=O)OC5CCCC5)C(=O)N4C3)cc(-c3csc(NC(C)C)n3)nc2c1`, the Ki was found to be 0.3 nM.

Turning to `C=CCCCS(=O)(=O)NC(=O)c1ccccc1NC(=O)[C@@H](NC(=O)[C@@H](NC(=O)OCCC=C)C(C)(C)C)c1ccc(Oc2cc(C=C)nc(-c3ccccc3)n2)cc1`, the Ki was found to be 110 nM.

For the next test, the system named is Hepatitis C virus. Nature of the test: Antiviral activity against HCV genotype 1b infected in human Huh-7 cells by firefly luciferase assay. It is filed as functional, cell-based, Hepacivirus hominis. Summed up:
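Huh-7 cells carrying a subgenomic HCV genotype 1b replicon with firefly luciferase reporter; EC50 derived from luciferase signal.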
As for `C=CCCCS(=O)(=O)NC(=O)c1ccccc1NC(=O)[C@H](NC(=O)[C@@H](NC(=O)OC(C)(C)C)C(C)(C)C)c1ccc(Oc2cc(-c3ccccc3)nc3cc(OC)ccc23)c(C=C)c1`, the EC50 was 5400 nM. For `C=CCCCS(=O)(=O)NC(=O)c1ccccc1NC(=O)[C@@H](NC(=O)[C@@H](NC(=O)OC(C)(C)C)C(C)(C)C)c1ccc(Oc2cc(-c3ccccc3)nc3cc(OC)ccc23)c(C=C)c1`, the EC50 was determined as 5400 nM.
